The values that follow come from article PMC3752283 (The Analyst, 2013).

The structures appear in SMILES notation. Positions of bridges follow the written chain, without caps; N, C: chain ends. Non-standard residues stand in square brackets, D forms with d. Residues, ends and D or L forms follow the SMILES beside them. *: point of attachment. 6FAM = O=C1OC2(c3ccc(O)cc3Oc3cc(O)ccc32)c2cc(C(=O)*)ccc21; PEG3 = NCCOCCOCCOCCC(=O)O

This series can be described thus: Lysate degradation assay. Format: in vitro ADME, mouse. The note with it: for time for 90% degradation of the peptide: Baf/BCR-ABL cell lysate, 3 mg mL^-1 protein, 2 μM peptide, 37 °C, CE-LIF; for half-life at 2 μM: mouse, Baf/BCR-ABL cell lysate (cytosolic), pH 7.4. The method in brief: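 Mouse B-cell lymphoma Baf/BCR-ABL cells washed and resuspended in cold ECB (pH 7.4), then lysed by three cycles of liquid nitrogen (1 min) and 37 °C thaw; supernatant kept after 14,000 × g, 4 °C, 5 min. Peptide at 2 μM in lysate (3 mg mL−1 protein), 37 °C, triplicate. Timed aliquots quenched with HCl (100 mM final) and 95 °C for 4 min. Intact fraction = intact-peak area / total peak area.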

As for `CC[C@H](C)[C@H](NC(=O)[C@H](C)NC(=O)[C@H](CCC(=O)O)NC(=O)[C@H](CCCCNC(=O)c1ccc2c(c1)C1(OC2=O)c2ccc(O)cc2Oc2cc(O)ccc21)NC(=O)CCOCCOCCOCCNC(=O)CCOCCOCCOCCNC(=O)[C@H](CCCNC(=N)N)NC(=O)CNC(=O)[C@H]1CCCN1C(=O)[C@@H](N)Cc1c[nH]c2ccccc12)C(=O)N[C@@H](Cc1ccc(O)cc1)C(=O)N[C@@H](C)C(=O)N[C@@H](C)C(=O)N1CCC[C@H]1C(=O)N[C@@H](Cc1ccccc1)C(=O)N[C@@H](C)C(=O)N[C@@H](CCCCN)C(=O)N[C@@H](CCCCN)C(=O)N[C@@H](CCCCN)C(N)=O` [Peptide 2] (H-W[dP]GR[PEG3][PEG3]K(6FAM)EAIYAAPFAKKK-NH2; N-terminus assumed), the “time for 90% degradation of the peptide” value was at most 10 min and the half-life at 2 μM turned out to be 4.8 ± 0.4 min. Also, where the note is “Baf/BCR-ABL cytosolic lysate”, the “increase in half-life over the control peptide” value is around 10 fold.
Regarding `CC[C@H](C)[C@H](NC(=O)[C@H](C)NC(=O)[C@H](CCC(=O)O)NC(=O)[C@H](CCCCNC(=O)c1ccc2c(c1)C1(OC2=O)c2ccc(O)cc2Oc2cc(O)ccc21)NC(=O)CCOCCOCCOCCNC(=O)CCOCCOCCOCCNC(=O)[C@@H]1CSCC(=O)N[C@@H](Cc2c[nH]c3ccccc23)C(=O)N2CCC[C@@H]2C(=O)NCC(=O)N[C@@H](CCCNC(=N)N)C(=O)N1)C(=O)N[C@@H](Cc1ccc(O)cc1)C(=O)N[C@@H](C)C(=O)N[C@@H](C)C(=O)N1CCC[C@H]1C(=O)N[C@@H](Cc1ccccc1)C(=O)N[C@@H](C)C(=O)N[C@@H](CCCCN)C(=O)N[C@@H](CCCCN)C(=O)N[C@@H](CCCCN)C(N)=O` [Peptide 4] ({CH2CO}-W[dP]GRC[PEG3][PEG3]K(6FAM)EAIYAAPFAKKK-NH2; thioether N-5), the “time for 90% degradation of the peptide” value is on record as 25 min and the half-life at 2 μM came to 9.2 ± 1.2 min.

The half-life is the time needed for the level to fall by half in the phase considered.
